SIRT5 inh: blocks human SIRT5 desuccinylation of peptide. Purified SirT5, succinyl-peptide AMC, trypsin-coupled fluorescence. inhibition, % at 15 µM. 1.1% of 330,000 active. AID 652115; in the data active means inhibition above about 15%
AF4-AF9 inh: blocks AF4 peptide binding to human AF9. AID 651704. inhibition, % at 10 µM. P42568. AlphaScreen, biotin-AF4 peptide binding to FLAG-AF9. 0.47% of 350,000 active;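 active means every replicate reaching a set inhibition limit, whatever the replicate mean, cut at about 25% in these data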;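 further: 0% = plate neutral control median and 100% = total signal loss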
Target sequence (P42568 whole entry, looked up): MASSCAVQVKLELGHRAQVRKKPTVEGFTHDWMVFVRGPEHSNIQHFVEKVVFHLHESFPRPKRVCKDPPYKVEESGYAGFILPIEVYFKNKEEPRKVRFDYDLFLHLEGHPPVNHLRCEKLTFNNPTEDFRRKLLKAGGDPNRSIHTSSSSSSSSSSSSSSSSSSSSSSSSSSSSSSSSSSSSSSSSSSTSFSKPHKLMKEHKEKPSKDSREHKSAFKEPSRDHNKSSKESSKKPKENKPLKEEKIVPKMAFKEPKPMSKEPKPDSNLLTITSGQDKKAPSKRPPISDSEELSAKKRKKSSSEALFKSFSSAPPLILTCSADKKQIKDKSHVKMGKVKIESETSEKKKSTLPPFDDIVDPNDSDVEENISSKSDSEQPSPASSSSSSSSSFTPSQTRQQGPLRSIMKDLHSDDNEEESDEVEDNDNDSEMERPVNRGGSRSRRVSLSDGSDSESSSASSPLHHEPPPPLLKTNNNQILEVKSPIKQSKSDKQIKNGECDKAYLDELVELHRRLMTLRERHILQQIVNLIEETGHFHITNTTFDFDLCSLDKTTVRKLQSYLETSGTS
ERp5 inh: inhibitors of human ERp5; Q15084; ERp5 insulin aggregation, absorbance 650 nm, 90 min; inhibition, % at 9.99 µM; 0.05% of 350,000 active; AID 651711;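 active means mean replicate inhibition above about 25%, with every replicate also reaching it, limit read from the data, passing the limit was not always enough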
FN deposition inh: fibronectin deposition inhibition | AH1F fibroblasts, Alexa488-fibronectin deposition fluorescence, overnight | inhibition, % at 12.6 µM | AID 743247 | 0.086% of 350,000 active;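 active means mean inhibition across replicates of 30% or more, regardless of how many single replicates reach that level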;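 further: positive control wells lacked labelled fibronectin entirely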
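Material: AH1F fibroblasts assembling fluorescent fibronectin matrix; amount: 10000 AH1F cells/well; medium: DMEM, 2% serum; reagent: Alexa488-fibronectin, 24 nM final in well; dosing: single compound dose, delivered by pin transfer; incubation: 1 h adhesion, overnight exposure; detection: fluorescence after three HBSS washes, excitation 485 nm, emission 525 nm; measure: fibronectin deposition inhibition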
PDI turbidity: blocks human protein disulfide isomerase activity. inhibition, % at 10 µM. P07237. PDI insulin aggregation turbidity, A650, 90 min. 0.052% of 350,000 active. AID 588391;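 active means mean inhibition across replicates of 30% or more, whatever share of single replicates reach that level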
* hit, by the source's call; · = no result shown. Hits are enriched below; roughly 1.3% of the tested compounds scored in any of these assays.

SMILES	SIRT5 inh	AF4-AF9 inh	ERp5 inh	FN deposition inh	PDI turbidity
O=C1c2ccccc2C(=O)N1Cc1nc2ccccc2c(=O)n1-c1ccc(Br)cn1	·	·	·	·	-1
CN1CCN(c2ccc(S(C)(=O)=O)cc2[N+](=O)[O-])CC1	0	2	6	-4	2
O=C1NC(=O)N(Cc2ccco2)C(=O)/C1=C/C=C/c1ccco1	15*	-6	8	6	-2
Cc1cc(OC(=O)N(C)C)nc(-c2ccc(C)c(Cl)c2)n1	-4	-3	0	6	-2
O=C1NC(=O)N(Cc2ccccc2)C(=O)/C1=C\C=C\c1ccco1	6	0	6	9	-7
C=CC[N+]1(C)CC[C@]23c4c5ccc(O)c4O[C@H]2C(=O)CC[C@@]3(O)[C@H]1C5 (stereo partly drawn)	-4	-30	-5	-5	9
COc1ccc(CCn2c(O)c(C=Nc3ccc(F)cc3)c(=O)[nH]c2=O)cc1OC	16*	0	-1	-5	0
C[C@@H]([C@@H](O)c1ccccc1)N(C)C(=O)Cc1ccccc1	0	-10	-1	-3	7
O=C(Cc1cccnc1)N1CCCCN2[C@H](CO)[C@@H](c3ccc(/C=C/c4ccccc4)cc3)[C@H]2C1	-2	27*	-7	·	·
CN(C)CC(C(=O)Cc1ccccc1)c1ccccc1 (stereo not drawn)	-2	-12	3	32*	13
O=C1C(=O)c2ccccc2-c2ccccc21	-1	3	4	56*	167*
CCN(CC)c1ccc(N=Cc2c(O)n(CCc3ccc(OC)c(OC)c3)c(=O)[nH]c2=O)cc1	·	·	·	-3	3
Cc1ccc(C(=O)N[C@@H](C)CN2C3=NC[C@@H](Cc4ccccc4)N3C[C@H]2Cc2ccc(O)cc2)cc1Br	3	27*	5	6	·
CCN(CC)C(=O)c1ccc(NC(=O)c2cccc(C(F)(F)F)c2)cc1	3	2	2	-14	-1
C=CCN1C(=O)NC(=O)/C(=C/c2c(CCN(C)C(=O)c3ccccc3)cc3c(c2OC)OCO3)C1=O	·	-2	1	·	·
CCOC(=O)N1CCC(NC(=O)CCc2nc(C3=CCN(C)CC3)no2)CC1	-3	33*	-12	2	1
CCN1C[C@]2(COC(=O)c3ccccc3N)CC[C@H](OC)C34[C@@H]5C[C@H]6[C@H](OC)[C@@H]5[C@](O)(C[C@@H]6OC)[C@@](O)([C@H]13)[C@@H](OC)[C@@H]42	-12	-1	2	1	45*
O=C(CN1CCCC1)Nc1ccc(Cl)cc1C(=O)c1ccccc1	15*	3	-11	2	-1
O=C(NCCN1CCC2(CC1)C(=O)NCN2c1ccccc1)c1ccccc1F	·	2	-4	14	·
CN1CCN(c2ccc(S(=O)(=O)C(F)(F)F)cc2[N+](=O)[O-])CC1	21*	6	5	-4	-20
O=C(/C=C/c1ccccc1)N1Cc2ccccc2-n2nncc2C1	0	1	4	-3	-4
CC[C@H](C)[C@@H]1NC(=O)CNC(=O)c2csc(n2)[C@H](C(C)(C)O)OC(=O)C(C)(C)[C@H](CCCC(C)(Cl)Cl)OC(=O)c2csc1n2	6	1	0	48*	·
COc1ccc(-n2c(-c3ccccc3F)nc3ccccc3c2=O)cc1	-1	1	-1	-7	1
c1cc(-c2ccc(C3[C@H]4CNC[C@@H]3N4CC3CC3)cc2)ccn1 (stereo partly drawn)	1	38*	-5	2	·
CCN(CC)C(=O)c1ccc(NC(=O)COc2ccccc2F)cc1	21*	0	6	5	-4
SMILES	SIRT5 inh	AF4-AF9 inh	ERp5 inh	FN deposition inh	PDI turbidity
CCOC(=O)[C@]12Cc3c(cc(OC)c(OC)c3OC)[C@H]1N(C1CCCCC1)C(=O)c1ccccc12	20*	1	3	·	·
CC(=O)N1CCN(Cc2ccc(Cl)nc2)CC1	-2	-5	-1	-3	5
CNC(=S)N(C)CCc1cc2c(c(OC)c1C=C1C(=O)NC(=O)NC1=O)OCO2	0	65*	-1	4	0
O=P(c1ccccc1)(c1ccccc1)N1CCCCC1	·	·	·	·	-5
COc1ccc(-n2c(-c3ccccc3Br)nc3ccccc3c2=O)cc1	35*	0	-1	-2	-15
CCN(CC)C(=O)N[C@H]1C[C@@H]2c3cccc4[nH]cc(c34)C[C@H]2N(C)C1	3	5	1	-9	-5
COc1ccc(-n2c(/C=C/c3cccc(F)c3)nc3ccccc3c2=O)c(OC)c1	0	-6	2	5	-11

Compound activity as filed in PubChem.
